Assay results: the EternaBench riboswitch data

Test system: MS2 coat protein
Assay: apparent Kd, MS2 coat protein; higher = weaker binding; RNA-MaP array; FMN 200 µM where present
Method in brief: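 Each design was made on Illumina sequencing-chip clusters by stalled E. coli RNA polymerase and titrated with SNAP-549-labelled MS2 coat protein from 0.7 or 1.5 nM, doubling to 3 µM, in the absence and then the presence of constant ligand. The buffer was 100 mM Tris-HCl pH 7.5, 80 mM KCl, 4 mM MgCl2, BSA, DTT, yeast tRNA and Tween-20. The apparent Kd is the median of filtered per-cluster fits of binding curves, with green signal normalised to red-channel RNA signal and control-cluster median Fmax.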

[1] = designed as: ON switch for flavin mononucleotide, no ligand
[2] = ligand present: flavin mononucleotide, designed as: ON switch for flavin mononucleotide
[3] = designed as: OFF switch for flavin mononucleotide, no ligand
[4] = ligand present: flavin mononucleotide, designed as: OFF switch for flavin mononucleotide

Sequence | apparent Kd [1] [nM] | apparent Kd [2] [nM] | apparent Kd [3] [nM] | apparent Kd [4] [nM]
AAUUGGAUCCAGAAGGCAUGGACGACCCGUCACAUUAACAUGAGGAUCACCCAUGUCAAAAGACAUGAGGAUAUGGAUCCUAAA | 752 | 31.8 |  | 
AAUUGGAUGCAGAAGGCAUGGACGACUCGUCACAUUAACAUGAGGAUCACCCAUGUCAAAAGACAUGAGGAUAUGCAUCCUAAA | 233 | 13.6 |  | 
AAUUUAAAGGGAGGAUAUACAUGAGGAUCACCCAUGUAAUCAUAUGAUAUUUUUUUUGUAUGAGUGUAGAAGGCCCAAAUAAAA |  |  | 7.72 | 9.3
AAUUUACAGCUAGGAUAUACAUGAGGAUCACCCAUGUAAUCAUAGGAUGUUAUCAUUGUAUGAGUGUAGAAGGAGCAAAUAAGA |  |  | 6.73 | 6.74
AAUUUACAGGCAGGAUAUACAUGAGGAUCACCCAUGUAAUCAUAUGAUAUUUUUUUUGUAUGAGUGUAGAAGGGCCAAAUAAAA |  |  | 7.79 | 7.99
AAUUUACAGGGAGGAUAUACAUGAGGAUCACCCAUGUAAUCAUAUGAUAUUUCUUUUGUAUGAGUGUAGAAGGCCCAACUACCA |  |  | 9.96 | 8.87
AAUUUACAUGAGGAUCACCCAUGUGAGGAUAUAUAUACAUGCUUGUUAUUGCGUGUGUGUAGAAGGCGCGUGAU |  |  | 64.7 | 115
AAUUUUGCAGGAUAUGCGCAGCGUUUAGCCACACUAUGGAAACAUGAGGAUCACCCAUGUAGAAGGGCAGAGAU |  |  | 26.4 | 20.8
AAUUUUUAACAGAAGGCGUUUAUAUUUAAGUUACGAGGAUAUGUAUAACAUGAGGAUCACCCAUGUAACAUGGAUAUUUAAUAA | 10.3 | 8.49 |  | 
ACAAAGUGAGGAUAUGCUUUUAUUUAUUAUUAUUAUUAUUUGCAGAAGGCACAUGAGGAUCACCCAUGUAAGAA |  |  | 32.9 | 25.5
ACAAAUGGAGGAUAUACAUGAGGAUCACCCAUGUAUAUCCUACAUAUGUGAUUUUUAUGUAGAAGGCCAUUUGA |  |  | 12.8 | 13.4
ACAAAUUAGUGAGGAUAUGCUUAAUUUAUAACUGCAGAAGGCACAUACCUCAAGACAUGAGGAUCACCCAUGUGGAAUAUAGAU |  |  | 25.4 | 62.8
ACAAAUUCUGACAUGAGGAUCACCCAUGUUAGAUUGUUAUGUCAGGAUAUUAUCUGGCAACCAGAUGAGAAGGGACGAUUUGUG | 10.6 | 7.15 |  | 
ACACGAAAGUCAGGAUAUGUAUCAGCACGAUAGUUACAUGAGGAUCACCCAUGUUUCACGGGCCAACAGAAGGGACAGGGUGGC | 18.4 | 7.62 |  | 
ACAGAGGCUGACAUGAGGAUCACCCAUGUUAGAUUGUUAUGUCAGGAUAUUAUCUGGCAACCAGAUGAGAAGGGACCCUCUGUU | 21.5 | 7.68 |  | 
ACAGCCGUCUAGAAGGGCGUAACUAAUUCCUACGUAGGAUAUGGACGGACAUGAGGAUCACCCAUGUUUGCAUUCCUCGUGGUA |  |  | 7.74 | 8.46
ACAGCGGAGGCAGGAUAUCGCACAUGAGGAUCACCCAUGUGGUUAUUUACGGGUUGGUGGUCACGCGAGAAGGGCCAACCAUAA |  |  | 59 | 31.7
ACAGUUGGUAGGCCCUCGGAACAUGAGGAUCACCCAUGUAAGGAGGAUAUGCCCGGUACCCGCUGGCAGAAGGCCUUAUAAGAA |  |  | 8.8 | 44.9
ACAUAAAUUCGAGGAUAUCGGUGAUAUAAUUUACGAGAAGGCGAUAAAUGUUAUAAACUUAUAGACAUGAGGAUCACCCAUGUA | 35.1 | 32.5 |  | 
ACAUACUUUCGAGGAUAUCGGUGAUAAAUUUUACGAGAAGGCGAUAAAAGAUAUAAUCUUAUAAACAUGAGGAUCACCCAUGUA | 25.5 | 23.9 |  | 
ACAUAGUAAGGAUAUGCUGCUCGUCACUUGCGUGAUGAGUAGCAGAAGGUACAUGAGGAUCACCCAUGUAAAGA |  |  | 30.1 | 20.3
ACAUGAGGAUCACCCAUGUAAAAUGAAGAAGGUAUAUACUUGAGGAUCACCCAUGUACAUGGGAGUAAGGAUAUUCUAAUAAUU | 13.2 | 11.3 |  | 
ACAUGAGGAUCACCCAUGUAAUAACAUCGGUUAUACGAAAGUGAGGAUAUCGAUCAGGCAUAUUACGAGAAGGCACAAUAGGGA | 41.3 | 43.2 |  | 
ACAUGAGGAUCACCCAUGUAGAAUGGAGAAGGUAGAUACUUGUGACUCACCCAUGUACAUAGGACUAAGGAUAUUCUAAUAAUU | 94.4 | 54.2 |  | 
ACAUGAGGAUCACCCAUGUAUACAUAGGAUAUUGGUGAUCAGGCAUGUUAUACAGGAUAUGUCUGCGAGAAGGAUGCACGUUGC | 680 | 476 |  | 
ACAUGAGGAUCACCCAUGUAUUACAUGGUUAAGUUUAUUAACAGAAGGCGAAAUUACCACUUGAUCGAGGAUAUGUAUUCAAUU |  |  | 45 | 40.3
ACAUGAGGAUCACCCAUGUAUUACAUGGUUUAGUUUAUUAACAGAAGGCGAAAUUACCACUUUUUCGAGGAUAUGUAUUCUAUA |  |  | 71 | 64.2
